Legend:
Rattus norvegicus = experiment: Analgesic activity measured by rat tail flick assay following s.c. administration.; format: functional; design: unit not given here
Method in brief: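 Male albino rats (100–120 g). Two control reaction times are taken 30 min apart before dosing. For agonist activity, test drug is given subcutaneously with no morphine, and tail-flick reaction time is retested 20 min postdrug. Activity is judged against control groups. ED50 values with 95% confidence limits are obtained by Litchfield–Wilcoxon.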

Mus musculus = experiment: Analgesic activity was measured by acetic acid writhing test in mouse by giving subcutaneous injection; format: functional; design: unit not given here
Method in brief: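 Male albino Charles River mice (18–22 g), five per dose, at least three doses per ED50. Salts are given in distilled water; free bases are dissolved with dilute HCl and then diluted with water. Drug is given s.c. 15 min before i.p. 0.5% HOAc (0.4 mL). Writhes are counted for 20 min, starting 5 min post-HOAc, and compared with controls. ED50 with 95% confidence limits by Litchfield–Wilcoxon.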

Row | Compound | ED50 (Rattus norvegicus) | ED50 (Mus musculus)
1 | CCCC[C@H]1CC(=O)[C@@H]2Oc3c(OC)ccc4c3C23CCN(C)C(C4)C13 (stereo partly specified) | >50 | 27
2 | CC[C@@H]1CC(=O)[C@@H]2Oc3c(OC)ccc4c3C23CCN(C)C(C4)C13 (stereo partly specified) | >30 | 3
3 | C[C@H]1CC(=O)[C@@H]2Oc3c(O)ccc4c3C23CCN(C)C(C4)C13 (stereo partly specified) | 1.6 | 0.24
4 | CCC(C)[C@H]1CC(=O)C2Oc3c(OC)ccc4c3C23CCN(C)C(C4)C13 (single isomer, unassigned; form 1) |  | >25
5 | COc1ccc2c3c1O[C@H]1C(=O)C[C@H](C4CC4)C4C(C2)N(C)CCC341 (stereo partly specified) | >25 | 42
6 | CCC[C@H]1CC(=O)[C@@H]2Oc3c(OC)ccc4c3C23CCN(C)C(C4)C13 (stereo partly specified) |  | 17.5
7 | CCCCCCCC[C@H]1CC(=O)[C@@H]2Oc3c(OC)ccc4c3C23CCN(C)C(C4)C13 (stereo partly specified) | >50 | 25.9
8 | C=C(C)[C@H]1CC(=O)[C@@H]2Oc3c(OC)ccc4c3C23CCN(C)C(C4)C13 (stereo partly specified) |  | >50
9 | COc1ccc2c3c1O[C@H]1C(=O)C[C@H](c4ccccc4)C4C(C2)N(C)CCC341 (stereo partly specified) |  | >50
10 | COc1ccc2c3c1O[C@H]1C(=O)C[C@H](C)C4C(C2)N(C)CCC341 (stereo partly specified) | 10.2 | 4.9
11 | CC[C@H]1CC(=O)[C@@H]2Oc3c(OC)ccc4c3C23CCN(C)C(C4)C13 (stereo partly specified) | 20.3 | 1.8
12 | C=C[C@H]1CC(=O)[C@@H]2Oc3c(OC)ccc4c3C23CCN(C)C(C4)C13 (stereo partly specified) | 130 | 13.8
13 | COc1ccc2c3c1O[C@H]1C(=O)C[C@@H](C)C4C(C2)N(C)CCC341 (stereo partly specified) | 3.8 | 2
14 | CC[C@H]1CC(=O)[C@@H]2Oc3c(O)ccc4c3C23CCN(C)C(C4)C13 (stereo partly specified) | 1.12 | 0.41
15 | COc1ccc2c3c1O[C@H]1C(=O)C[C@H](C(C)(C)C)C4C(C2)N(C)CCC341 (stereo partly specified) | >25 | 17.6
16 | CCC[C@@H]1CC(=O)[C@@H]2Oc3c(OC)ccc4c3C23CCN(C)C(C4)C13 (stereo partly specified) | >25 | >25
17 | CCC(C)[C@H]1CC(=O)C2Oc3c(OC)ccc4c3C23CCN(C)C(C4)C13 (single isomer, unassigned; form 2) |  | 14.1
18 | COc1ccc2c3c1O[C@H]1C(=O)C[C@H](C(C)C)C4C(C2)N(C)CCC341 (stereo partly specified) | >55 | 21.7
